From PubChem
DSG3 Ab inh – inhibitors of pemphigus antibody binding to DSG3, primary screen, biochemical, bead-based, flow cytometry, scFv-GFP; Desmoglein-3 (Homo sapiens), P32926; DSG3-coupled beads, scFv-anti-DSG3-GFP binding; active compounds read low; binding (percent of control), % at 10 µM; 310,000 compounds, 0.48% hits; AID 588358, 2011;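 active = binding more than 3 SD below its plate's average and above zero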;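 also: hits lower antibody fragment binding to DSG3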
Neddyl block – inhibitors of cullin neddylation, primary screen, biochemical, TR-FRET, uHTS, NAE and Ubc12. NEDD8-conjugating enzyme Ubc12 (Homo sapiens) + NEDD8-activating enzyme E1 regulatory …. 360,000 compounds, 0.58% hits. AID 651699, 2012. inhibition, % at 25 µM; in the data active = inhibition above about 36%
Target sequence (P61081 whole entry, looked up): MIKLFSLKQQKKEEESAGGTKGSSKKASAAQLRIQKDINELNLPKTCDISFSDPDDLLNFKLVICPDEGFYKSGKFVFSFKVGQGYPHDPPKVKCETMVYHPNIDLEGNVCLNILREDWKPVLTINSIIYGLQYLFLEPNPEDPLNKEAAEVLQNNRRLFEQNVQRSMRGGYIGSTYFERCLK
Target sequence (Q13564 whole entry, looked up): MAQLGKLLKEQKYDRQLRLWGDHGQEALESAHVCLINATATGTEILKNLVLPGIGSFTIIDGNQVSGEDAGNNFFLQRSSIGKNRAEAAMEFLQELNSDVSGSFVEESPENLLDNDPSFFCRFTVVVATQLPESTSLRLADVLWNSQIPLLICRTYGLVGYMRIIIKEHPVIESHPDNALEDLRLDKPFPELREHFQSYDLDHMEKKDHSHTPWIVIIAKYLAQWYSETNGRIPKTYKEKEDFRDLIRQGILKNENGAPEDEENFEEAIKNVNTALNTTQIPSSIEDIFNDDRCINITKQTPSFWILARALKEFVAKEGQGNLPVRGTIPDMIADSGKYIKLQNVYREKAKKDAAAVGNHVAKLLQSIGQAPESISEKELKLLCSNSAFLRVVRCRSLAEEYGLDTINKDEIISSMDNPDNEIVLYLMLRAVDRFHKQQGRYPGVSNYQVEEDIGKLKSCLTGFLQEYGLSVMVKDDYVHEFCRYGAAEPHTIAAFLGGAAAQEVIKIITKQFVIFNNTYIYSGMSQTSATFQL
Efflux pump mplx – inhibitors of Candida efflux pumps in yeast, primary screen, S. cerevisiae, Nile Red, multiplex; S. cerevisiae Candida pump triplex; inhibition, % at 10 µM; 330,000 compounds, 0.44% hits; AID 485275, 2010;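 active = plate passing quality check with inhibition over a set limit, or well fluorescence over plate mean plus 4 SD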;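 also: Nile Red retained in pooled yeast measured as flow cytometry median fluorescence; 0% = buffer negative control and 100% = Enniatin B positive control; higher means more Nile Red kept so more efflux inhibition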
Arr AP2 block – inhibitors of beta-arrestin/AP2 binding, primary screen, biochemical, GPCR trafficking, flow cytometry; inhibition, % at 10 µM; 340,000 compounds, 0.31% hits; FITC-arrestin peptide / GST-AP2 beads; AP2 beta2 appendage carries R879A mutation; beta-arrestin 1 C-terminal peptide binding to AP2 beta2-adaptin appendage (human); AID 504490, 2011;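 active = inhibition above a set limit, near 3 SD of compounds lacking own fluorescence, cut at about 54% in these data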;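 also: plate controls were DMSO wells for no effect and 5 µM unlabelled arrestin peptide for full effect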
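System: GST-AP2 R879A glutathione beads; medium: PBS, Tween 20 0.05%, BSA 0.1%; reagent: fluorescein-tagged arrestin peptide at 50 nM final; schedule: pre-incubation 12 min, peptide binding 1 h, room temperature; detection: flow cytometry, FL1 (488/535 nm); read-out: inhibition as reduced fluorescein signal on beads, percent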
Arr-AP2 CP1 – inhibitors of arrestin peptide binding to AP2, confirmation, biochemical, cherry pick 1, flow cytometry beads; shares compounds with Arr AP2 block; 1,300 compounds, 2% hits; inhibition, % at 10 µM; GST-AP2 beads, FITC arrestin peptide binding; GST-fused beta2-adaptin appendage, R879A mutant;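 active = inhibition above a set limit, roughly 3 SD of non-fluorescent compound noise, cut at about 38% in these data; inactive = inhibition at or below that limit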;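 also: loss of bead fluorescence from 50 nM FITC arrestin peptide bound to appendage; 0% = negative control wells and 100% = excess unlabelled arrestin peptide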
GST GSH counter – GST-fluorescein capture on glutathione beads, confirmation, artefact control for arrestin-AP2 inhibitor project, biochemical, cherry pick 1, flow cytometry; inhibition, % at 10 µM; 1,300 compounds, 2% hits; GST-fluorescein binding to GSH beads, fluorescence, counter-screen; shares compounds with Arr AP2 block; AID 588338, 2011;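 active = inhibition above 50%, about 3 SD of the inhibition seen with non-fluorescent compounds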;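 also: fluorescein maleimide labelled GST captured on 4 micron glutathione beads; higher means more loss of bead fluorescence from quenching or blocked binding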
* hit, by the source's call; ? = inconclusive; nt = not tested or not shown. Sampled rows, rich in hits. Any-hit rate of the full collection: about 1.7%.

SMILES | DSG3 Ab inh | Neddyl block | Efflux pump mplx | Arr AP2 block | Arr-AP2 CP1 | GST GSH counter
Cc1cnc(C(=O)OCC(=O)c2ccc(C3CCCCC3)cc2)cn1 | 103 | -87 | 0 | 57* | 2 | -3
O=C(CSc1nc(-c2ccccc2)cc(C(F)(F)F)n1)N1CCOCC1 | 98 | -5 | 0 | 4 | nt | nt
CC(C)(Oc1ccc(Cl)cc1)C(=O)NCC1CCCO1 (centres undefined) | 108 | -2 | 0 | 15 | nt | nt
CC1(C)CC(=O)C2=C(C1)Nc1ccccc1NC2c1cccs1 (centres undefined) | 119 | 7 | 0 | -1 | nt | nt
CCOc1ccc(/C=C/C(=O)NCCc2ccc(OC)c(OC)c2)cc1 | 106 | -21 | -1 | 57* | -12 | -8
CC(C)Nc1nnc(SC(C)C(=O)Nc2ccc(Cl)cn2)s1 (centres undefined) | 102 | -7 | 0 | 55* | 0 | 5
O=C(NCCc1ccc(C(F)(F)F)cc1)C1CCC(=O)N(CCCc2ccccc2)C1 (centres undefined) | nt | 4 | 0 | -2 | 6 | 4
O=C(Cc1ccc(F)cc1)N1CCC2(CC1)NCCc1[nH]cnc12 | 108 | 3 | 0 | 56* | 3 | -4
O=C(c1ccc2c(=O)n3c(nc2c1)CCCCC3)N1CCc2ccccc21 | 93 | -4 | 0 | 5 | nt | nt
COc1ccc(OC)c(CN2CCN(C(=O)CCC(=O)c3cccs3)CC2)c1 | 101 | 11 | 0 | 55* | 0 | 0
CCOC(=O)C1=C(COC(=O)C(CC)c2ccccc2)NC(=O)NC1C (centres undefined) | ? | 14 | 0 | 67* | -3 | -4
O=C(Nc1ccc(Br)cc1F)c1ccncc1 | 96 | 0 | 0 | 97* | 2 | 0
COc1cccc2cc(-c3cc(=O)oc4ccc(OCC(C)=O)cc34)oc12 | 88 | 5 | 0 | 0 | nt | nt
CC(=O)Nc1c(C)nn(-c2ccc([N+](=O)[O-])cc2)c1C | 103 | -27 | 0 | 54* | -3 | -10
CCOC(=O)C1=C(COC(=O)COc2ccccc2C#N)NC(=O)NC1C (centres undefined) | 99 | -2 | 0 | -15 | -14 | -2
CCn1c(C(=O)NCCCc2ccccc2)cc2sccc21 | 99 | -25 | 0 | 58* | 4 | 0
Cc1ccccc1NC(=O)Cc1nnc(SCC(=O)NC2CCCC2)n1C | 88* | 6 | 0 | 46 | nt | nt
CCOC(=O)Cn1cnc2sc(C(=O)OC)c(C)c2c1=O | 93 | 9 | 0 | -5 | nt | nt
COC(=O)c1nc2ccc(N3CCOCC3)cc2c(C)c1C(=O)OC | nt | nt | 0 | 57* | -1 | 5
CCn1c(=O)n(CC)c2cc(N3CCCC3)c(NC(=O)c3ccccc3F)cc21 | nt | 14 | 0 | 7 | -2 | -8
COCCN1CCN(c2c(C)c(C)nc3cc(-c4cccc(OC)c4)nn23)CC1 | 92 | 24 | 0 | 13 | nt | nt
COc1ccc(OC)c(S(=O)(=O)Nc2cccc(-c3ccc(N4CCCCCC4)nn3)c2)c1 | nt | -116 | 0 | 60* | 6 | -4
Cc1cc(NC(=O)c2ccccc2F)n(-c2nc3ccccc3[nH]2)n1 | 103 | 28 | 0 | 20 | 4 | -7
O=C1CC(c2ccco2)CC2=C1C1c3ccccc3C(=O)N1c1ccccc1N2 (centres undefined) | 98 | 7 | 0 | 99* | 6 | -4
CC1(C)Cc2c(sc3c2c(=O)n(Cc2ccccc2)c2nncn32)CO1 | 98 | -5 | nt | 62* | 8 | 0
CC(C)Cn1c(N)c(C(=O)COC(=O)c2cccn2C)c(=O)n(C)c1=O | 100 | 16 | 0 | 31 | -7 | -2
O=C(CC(=O)c1ccccc1)Nc1ccc(Cl)cc1 | 95 | -1 | 0 | 8 | 3 | 7
Cc1ccc2nc(CNC(=O)C3CCC(=O)N(Cc4ccccc4F)C3)cn2c1 (centres undefined) | 97 | 19 | 0 | 43 | nt | nt
